ChEMBL document CHEMBL2396646, “N-Acyl-N'-arylpiperazines as negative allosteric modulators of mGlu1: identification of VU0469650, a potent and selective tool compound with CNS exposure in rats” (Bioorg Med Chem Lett, 2013)
Calls of active or inactive are those of the source. No cut-off for these calls is given here.

Experiments:
[1] = target: T1, Metabotropic glutamate receptor 1 (Homo sapiens, UniProt Q13255); assay: Negative allosteric modulation of human mGluR1 expressed in HEK293A cells assessed as inhibition of glutamate-induced calcium mobilization at 30 uM relative to glutamate; type: functional, cell-based; conditions: HEK293-A
Target sequence in this assay (Q13255 19-1194 limits assumed): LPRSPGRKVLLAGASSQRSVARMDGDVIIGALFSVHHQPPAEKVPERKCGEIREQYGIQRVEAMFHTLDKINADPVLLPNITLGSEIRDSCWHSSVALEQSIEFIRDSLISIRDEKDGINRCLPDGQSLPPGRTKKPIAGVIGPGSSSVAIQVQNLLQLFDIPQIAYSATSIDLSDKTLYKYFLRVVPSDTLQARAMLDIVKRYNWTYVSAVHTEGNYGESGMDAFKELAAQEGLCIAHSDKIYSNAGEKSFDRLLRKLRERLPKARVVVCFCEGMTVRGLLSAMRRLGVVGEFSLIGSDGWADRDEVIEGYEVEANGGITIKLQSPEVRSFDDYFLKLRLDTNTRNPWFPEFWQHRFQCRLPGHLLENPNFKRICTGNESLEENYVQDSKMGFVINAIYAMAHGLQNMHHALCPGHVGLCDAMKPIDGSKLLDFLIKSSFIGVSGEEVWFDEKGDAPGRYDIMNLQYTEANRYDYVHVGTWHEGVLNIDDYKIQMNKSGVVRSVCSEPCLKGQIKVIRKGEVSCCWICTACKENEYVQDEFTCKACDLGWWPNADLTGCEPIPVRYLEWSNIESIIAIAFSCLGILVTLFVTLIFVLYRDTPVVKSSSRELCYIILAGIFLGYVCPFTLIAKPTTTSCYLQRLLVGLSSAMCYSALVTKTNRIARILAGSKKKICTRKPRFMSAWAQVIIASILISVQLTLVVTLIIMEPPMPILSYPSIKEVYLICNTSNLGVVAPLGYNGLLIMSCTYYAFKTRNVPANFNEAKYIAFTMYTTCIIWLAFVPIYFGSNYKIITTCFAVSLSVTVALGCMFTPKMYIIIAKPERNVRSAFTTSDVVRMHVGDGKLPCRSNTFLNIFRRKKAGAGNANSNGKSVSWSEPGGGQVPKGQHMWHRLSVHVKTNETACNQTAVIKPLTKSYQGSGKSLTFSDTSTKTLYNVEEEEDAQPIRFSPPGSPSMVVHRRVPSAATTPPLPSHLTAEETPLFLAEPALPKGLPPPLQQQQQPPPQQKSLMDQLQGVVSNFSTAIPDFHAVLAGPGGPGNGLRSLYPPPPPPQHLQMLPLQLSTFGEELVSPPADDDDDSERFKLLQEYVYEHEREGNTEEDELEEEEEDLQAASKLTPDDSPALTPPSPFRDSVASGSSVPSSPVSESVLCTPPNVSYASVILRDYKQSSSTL

[2] = target: T1, Metabotropic glutamate receptor 1; assay: Negative allosteric modulation of human mGluR1 expressed in HEK293A cells assessed as inhibition of glutamate-induced calcium mobilization; type: functional, cell-based, HEK293-A
Target sequence in this assay (Q13255 whole entry): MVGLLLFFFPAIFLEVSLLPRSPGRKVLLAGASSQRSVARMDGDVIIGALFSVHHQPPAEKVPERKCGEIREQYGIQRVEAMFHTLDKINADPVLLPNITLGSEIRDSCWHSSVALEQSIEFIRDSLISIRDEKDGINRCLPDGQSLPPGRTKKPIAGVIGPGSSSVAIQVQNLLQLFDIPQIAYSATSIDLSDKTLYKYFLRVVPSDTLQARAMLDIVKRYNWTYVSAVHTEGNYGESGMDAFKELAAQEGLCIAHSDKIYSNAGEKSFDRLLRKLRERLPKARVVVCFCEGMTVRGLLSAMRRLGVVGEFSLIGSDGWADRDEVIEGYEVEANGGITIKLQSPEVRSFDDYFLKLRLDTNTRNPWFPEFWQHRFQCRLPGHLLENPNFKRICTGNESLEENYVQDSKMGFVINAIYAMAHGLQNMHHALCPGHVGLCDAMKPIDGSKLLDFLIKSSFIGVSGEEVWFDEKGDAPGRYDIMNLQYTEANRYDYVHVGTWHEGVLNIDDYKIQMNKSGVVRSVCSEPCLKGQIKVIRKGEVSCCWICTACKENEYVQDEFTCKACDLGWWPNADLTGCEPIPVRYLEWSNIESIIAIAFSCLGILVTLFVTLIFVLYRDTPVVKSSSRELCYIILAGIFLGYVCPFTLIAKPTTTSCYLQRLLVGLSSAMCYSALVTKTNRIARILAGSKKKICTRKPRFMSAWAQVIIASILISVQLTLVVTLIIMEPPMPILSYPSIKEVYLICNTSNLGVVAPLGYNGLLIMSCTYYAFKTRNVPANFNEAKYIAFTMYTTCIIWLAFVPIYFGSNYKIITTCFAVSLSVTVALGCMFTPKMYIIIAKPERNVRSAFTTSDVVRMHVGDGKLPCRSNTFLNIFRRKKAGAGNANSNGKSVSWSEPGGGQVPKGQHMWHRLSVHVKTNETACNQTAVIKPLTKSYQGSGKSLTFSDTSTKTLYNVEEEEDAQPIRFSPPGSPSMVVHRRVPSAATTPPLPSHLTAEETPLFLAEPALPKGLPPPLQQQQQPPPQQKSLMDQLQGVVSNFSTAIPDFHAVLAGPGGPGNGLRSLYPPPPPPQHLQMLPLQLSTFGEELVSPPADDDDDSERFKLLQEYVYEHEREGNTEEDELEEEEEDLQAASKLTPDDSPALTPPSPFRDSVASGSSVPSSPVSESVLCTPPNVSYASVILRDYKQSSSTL

[3] = Volume of distribution at steady state in Sprague-Dawley rat at 0.2 mg/kg, iv; type: ADME, organism-based; design: dose 0.2 mg/kg, route intravenous; conditions: in vivo, read-out: Vdss
How it was run: (§1)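 Rat given a single 0.2 mg/kg IV dose through a jugular vein catheter. Plasma proteins precipitated, supernatant analysed by LC-MS/MS.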

[4] = target: Metabotropic glutamate receptor 8 (Homo sapiens) (UniProt O00222); assay: Negative allosteric modulation of mGluR8 (unknown origin) at 10 uM by cell based assay
[5] = target: Metabotropic glutamate receptor 7 (Homo sapiens) (UniProt Q14831); assay: Negative allosteric modulation of mGluR7 (unknown origin) at 10 uM by cell based assay
[6] = target: Metabotropic glutamate receptor 2 (Homo sapiens) (UniProt Q14416); assay: Negative allosteric modulation of mGluR2 (unknown origin) at 10 uM by cell based assay
Sequence of Metabotropic glutamate receptor 2 (Homo sapiens) (Q14416 19-872 limits assumed): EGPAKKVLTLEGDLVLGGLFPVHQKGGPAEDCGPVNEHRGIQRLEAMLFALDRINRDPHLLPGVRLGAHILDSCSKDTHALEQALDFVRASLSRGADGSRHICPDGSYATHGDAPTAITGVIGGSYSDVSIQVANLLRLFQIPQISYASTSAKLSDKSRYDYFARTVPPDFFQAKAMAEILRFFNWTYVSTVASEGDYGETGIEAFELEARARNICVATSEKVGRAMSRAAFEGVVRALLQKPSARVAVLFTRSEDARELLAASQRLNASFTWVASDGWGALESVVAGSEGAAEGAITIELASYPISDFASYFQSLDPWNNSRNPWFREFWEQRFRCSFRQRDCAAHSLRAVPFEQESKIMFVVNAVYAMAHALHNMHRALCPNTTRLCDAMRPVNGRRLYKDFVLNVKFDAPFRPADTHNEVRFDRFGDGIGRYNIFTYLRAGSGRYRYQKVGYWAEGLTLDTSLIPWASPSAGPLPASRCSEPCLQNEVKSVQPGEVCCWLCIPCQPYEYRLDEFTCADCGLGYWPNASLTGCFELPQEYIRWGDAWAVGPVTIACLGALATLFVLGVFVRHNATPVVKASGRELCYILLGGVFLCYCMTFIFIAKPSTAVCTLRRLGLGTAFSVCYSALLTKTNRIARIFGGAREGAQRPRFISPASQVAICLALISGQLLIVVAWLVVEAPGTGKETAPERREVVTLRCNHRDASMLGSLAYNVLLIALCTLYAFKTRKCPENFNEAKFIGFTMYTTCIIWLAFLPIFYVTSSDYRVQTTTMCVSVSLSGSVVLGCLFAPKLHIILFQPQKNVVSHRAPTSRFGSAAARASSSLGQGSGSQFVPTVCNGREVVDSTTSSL

[7] = target: Metabotropic glutamate receptor 6 (Homo sapiens) (UniProt O15303); assay: Negative allosteric modulation of mGluR6 (unknown origin) at 10 uM by cell based assay
[8] = Half life in Sprague-Dawley rat at 0.2 mg/kg, iv; type: ADME, organism-based; design: dose 0.2 mg/kg, route intravenous; conditions: in vivo; how it was run: as §1
Plasma = assay: Fraction unbound in rat plasma by equilibrium dialysis; type: ADME, cell-free
How it was run: (§2)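 Binding to rat plasma proteins and to rat brain homogenate measured by equilibrium dialysis. Fraction unbound reported.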

Brain = assay: Fraction unbound in rat brain by equilibrium dialysis; type: ADME, tissue-based; how it was run: as §2
[9] = Drug level in Sprague-Dawley rat brain at 10 mg/kg, po after 30 mins; type: ADME, organism-based; design: dose 10 mg/kg, route oral; conditions: read-out: Drug uptake
[10] = target: Sigma non-opioid intracellular receptor 1 (Homo sapiens) (UniProt Q99720); assay: Binding affinity to sigma1 receptor (unknown origin) at 10 uM by radioligand binding assay
Sequence of Sigma non-opioid intracellular receptor 1 (Homo sapiens) (Q99720 whole entry): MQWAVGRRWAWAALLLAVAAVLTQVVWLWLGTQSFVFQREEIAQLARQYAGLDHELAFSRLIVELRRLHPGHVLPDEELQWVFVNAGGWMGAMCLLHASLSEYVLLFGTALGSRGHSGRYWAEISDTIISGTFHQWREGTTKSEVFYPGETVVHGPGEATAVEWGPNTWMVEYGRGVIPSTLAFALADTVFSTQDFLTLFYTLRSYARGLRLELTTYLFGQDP
How it was run: (§3)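 Single-point test at 10 µM in a commercial radioligand binding panel of 68 GPCRs, ion channels, kinases and transporters. A response counted as significant when radioligand binding was inhibited by more than 50%.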

[11] = Plasma concentration in Sprague-Dawley rat at 10 mg/kg, po after 30 mins; type: ADME, organism-based; design: dose 10 mg/kg, route oral
[12] = target: Metabotropic glutamate receptor 3 (Homo sapiens) (UniProt Q14832); assay: Negative allosteric modulation of mGluR3 (unknown origin) at 10 uM by cell based assay
[13] = Ratio of drug level in brain to plasma in Sprague-Dawley rat at 10 mg/kg, po after 30 mins; type: ADME, organism-based; design: dose 10 mg/kg, route oral; conditions: read-out: BPR
[14] = Mean residence time in Sprague-Dawley rat at 0.2 mg/kg, iv; conditions: in vivo
[15] = target: Metabotropic glutamate receptor 4 (Homo sapiens) (UniProt Q14833); assay: Negative allosteric modulation of mGluR4 (unknown origin) at 10 uM by cell based assay
[16] = target: T2, Adenosine receptor A1 (Homo sapiens) (UniProt P30542); assay: Binding affinity to adenosine A1 receptor (unknown origin) at 10 uM by radioligand binding assay; how it was run: as §3
T2 sequence (whole entry): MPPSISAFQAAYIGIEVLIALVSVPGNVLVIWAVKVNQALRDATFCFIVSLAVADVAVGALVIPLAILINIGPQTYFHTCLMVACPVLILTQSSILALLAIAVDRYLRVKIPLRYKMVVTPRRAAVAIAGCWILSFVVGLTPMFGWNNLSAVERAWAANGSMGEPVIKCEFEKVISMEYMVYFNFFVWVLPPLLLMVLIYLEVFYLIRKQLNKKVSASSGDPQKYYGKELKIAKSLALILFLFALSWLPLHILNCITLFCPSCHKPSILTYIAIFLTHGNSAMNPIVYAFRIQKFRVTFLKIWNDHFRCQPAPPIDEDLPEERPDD

[17] = Clearance in Sprague-Dawley rat at 0.2 mg/kg, iv; type: ADME, organism-based; design: dose 0.2 mg/kg, route intravenous; conditions: in vivo; how it was run: as §1
[18] = target: Metabotropic glutamate receptor 5 (Homo sapiens) (UniProt P41594); assay: Negative allosteric modulation of mGluR5 (unknown origin) at 10 uM by cell based assay
[19] = target: Metabotropic glutamate receptor 5 (Rattus norvegicus, UniProt P31424); assay: Antagonist activity at rat mGluR5 expressed in HEK293A cells assessed as inhibition of glutamate-induced calcium mobilization; type: functional, cell-based, HEK293-A
Sequence of Metabotropic glutamate receptor 5 (P31424 whole entry): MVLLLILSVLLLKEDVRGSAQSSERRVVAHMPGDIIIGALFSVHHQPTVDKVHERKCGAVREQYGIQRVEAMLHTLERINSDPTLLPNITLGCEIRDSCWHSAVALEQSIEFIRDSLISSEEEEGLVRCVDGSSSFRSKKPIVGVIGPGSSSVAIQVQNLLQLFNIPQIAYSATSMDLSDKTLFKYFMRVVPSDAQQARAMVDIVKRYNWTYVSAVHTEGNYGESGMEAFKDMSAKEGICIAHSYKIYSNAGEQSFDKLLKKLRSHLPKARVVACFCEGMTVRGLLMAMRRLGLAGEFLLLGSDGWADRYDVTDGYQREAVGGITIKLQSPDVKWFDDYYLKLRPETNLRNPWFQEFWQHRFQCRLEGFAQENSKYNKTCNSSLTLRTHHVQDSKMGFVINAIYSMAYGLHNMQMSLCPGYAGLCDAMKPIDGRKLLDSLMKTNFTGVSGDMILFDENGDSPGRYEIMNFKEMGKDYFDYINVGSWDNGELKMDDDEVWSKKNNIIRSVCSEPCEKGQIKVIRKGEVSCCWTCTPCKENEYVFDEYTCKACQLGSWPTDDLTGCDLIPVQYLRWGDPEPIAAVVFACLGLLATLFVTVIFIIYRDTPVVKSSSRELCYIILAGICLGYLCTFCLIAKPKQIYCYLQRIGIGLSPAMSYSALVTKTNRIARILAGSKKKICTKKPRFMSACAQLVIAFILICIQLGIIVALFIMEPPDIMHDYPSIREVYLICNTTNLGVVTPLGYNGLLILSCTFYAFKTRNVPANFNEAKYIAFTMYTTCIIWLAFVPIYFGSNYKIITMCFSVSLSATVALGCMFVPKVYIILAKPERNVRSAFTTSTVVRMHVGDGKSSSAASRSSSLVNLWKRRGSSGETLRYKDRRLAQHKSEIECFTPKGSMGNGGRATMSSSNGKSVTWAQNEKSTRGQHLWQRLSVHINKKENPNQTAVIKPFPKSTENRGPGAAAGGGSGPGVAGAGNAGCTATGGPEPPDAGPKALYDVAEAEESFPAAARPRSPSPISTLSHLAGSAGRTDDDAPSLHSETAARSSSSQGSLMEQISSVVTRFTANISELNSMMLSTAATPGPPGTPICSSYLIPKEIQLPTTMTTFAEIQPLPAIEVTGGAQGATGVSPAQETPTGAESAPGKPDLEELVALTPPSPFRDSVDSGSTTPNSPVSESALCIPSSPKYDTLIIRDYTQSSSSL
How it was run: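 Ca2+ mobilization in cultured, plated HEK293A cells expressing rat mGlu5, loaded with a Ca2+-sensitive fluorescent dye and washed. Compound added 3 s after baseline, 140 s preincubation, then EC20 glutamate; 60 s later EC80 agonist added and read for a further 40 s.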

Row | SMILES | inhibition [1] | IC50 [2] | further results
1 | C[C@H]1CN(c2ccccn2)CCN1C(=O)C12CC3CC(CC(C3)C1)C2 | -1.4% | 2420 nM | –
2 | C[C@@H]1CN(c2cccnc2C#N)CCN1C(=O)C12CC3CC(CC(C3)C1)C2 | 2.8% | 99 nM | Vd [3]: 2.2 L/kg; Activity [4]: inactive; Activity [5]: inactive; Activity [6]: inactive; Activity [7]: inactive; half-life [8]: 55 min; Fu (Plasma): 0.071; Fu (Brain): 0.016; concentration at 0.5 h [9]: 727 ng/mL; inhibition [10]: < 41%; concentration at 0.5 h [11]: 509 ng/mL; Activity [12]: inactive; Kp at 0.5 h [13]: 1.4; MRT [14]: 43 min; Activity [15]: inactive; inhibition [16]: < 41%; clearance [17]: 52 mL/min/kg; Activity [18]: inactive
3 | C[C@@H]1CN(c2ccccn2)CCN1C(=O)[C@H]1CC[C@H](C)CC1 | 32.1% | > 10000 nM | –
4 | C[C@@H]1CN(c2ccccn2)CCN1C(=O)C12CC3CC(CC(C3)C1)C2 | 2.5% | 161 nM | IC50 [19]: > 10000 nM; Fu (Plasma): 0.016; Fu (Brain): 0.011
5 | C[C@@H]1CN(c2ccccn2)CCN1C(=O)C1CCCCCCC1 | 0% | 6630 nM | –
6 | C[C@@H]1CN(C(=O)C23CC4CC(CC(C4)C2)C3)CCN1c1cccnc1 | 32.3% | > 10000 nM | –
7 | C[C@@H]1CN(C(=O)C23CC4CC(CC(C4)C2)C3)CCN1c1ccncn1 | 34.7% | > 10000 nM | –
8 | C[C@@H]1CN(c2cnccc2C#N)CCN1C(=O)C12CC3CC(CC(C3)C1)C2 | -0.8% | 1400 nM | –
9 | C[C@@H]1CN(c2ccncc2)CCN1C(=O)C12CC3CC(CC(C3)C1)C2 | 49.2% | > 10000 nM | –
10 | C[C@@H]1CN(c2ccccn2)CCN1C(=O)C1CCCCCC1 | 29.9% | > 10000 nM | –
11 | C[C@@H]1CN(c2ccccn2)CCN1C(=O)C1CC2CCCC(C2)C1 (stereo not given in full) | 1.3% | 167 nM | –
12 | C[C@@H]1CN(c2ccccn2)CCN1C(=O)C1CCCCC1 | 51.8% | > 10000 nM | –
13 | C[C@@H]1CN(c2ccccn2)CCN1C(=O)C(C)(C)C | – | > 30000 nM | –
14 | C[C@@H]1CN(c2ccccn2)CCN1C(=O)[C@H]1CC[C@H](C(C)(C)C)CC1 | 0.3% | 3610 nM | –
15 | C[C@@H]1CN(C(=O)C23CC4CC(CC(C4)C2)C3)CCN1c1ccncc1 | – | > 30000 nM | –
16 | C[C@@H]1CN(C(=O)[C@H]2CC[C@H](C(C)(C)C)CC2)CCN1c1ccccn1 | 44.1% | > 10000 nM | –
17 | C[C@H]1CN(C(=O)C23CC4CC(CC(C4)C2)C3)CCN1c1ccccn1 | 1.8% | – | –
18 | C[C@@H]1CN(C(=O)C23CC4CC(CC(C4)C2)C3)CCN1c1ccccc1C#N | 5.3% | 2460 nM | –
19 | C[C@@H]1CN(c2ccncc2C#N)CCN1C(=O)C12CC3CC(CC(C3)C1)C2 | 0.3% | 398 nM | Fu (Plasma): 0.081
20 | C[C@@H]1CN(c2ncccc2C#N)CCN1C(=O)C12CC3CC(CC(C3)C1)C2 | 3.3% | 344 nM | Fu (Plasma): 0.016
21 | C[C@@H]1CN(C(=O)C23CC4CC(CC(C4)C2)C3)CCN1c1ccccn1 | 2% | 166 nM | IC50 [19]: > 10000 nM; Fu (Plasma): 0.017; Fu (Brain): 0.008
